# Screens deposited in PubChem BioAssay by several laboratories.
# Sampled rows, rich in hits. Any-hit rate of the full collection: about 5.1%.
# STAT3 inh – STAT3 signaling inhibition; U3A cells, IL-6 STAT3-luciferase reporter, luminescence; host cell line lacks STAT1; inhibition, % at 5.5 µM; 0.89% of 190,000 active;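 active = inhibition above the mean inhibition across all screened compounds plus 3 SD, cut at about 44% in these data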;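 also: 0% = DMSO only wells and 100% = 100 µM nifuroxazide control wells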
# STAT1 act – increases IFN-gamma driven STAT1 reporter signal; NIH 3T3 STAT1-luciferase reporter, luminescence; 100% = IFN-gamma alone, no compound; activation (% of control), % at 5.5 µM; 2.6% of 200,000 active;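 active = activation above the screen-wide mean activation plus 3 SD, cut at about 130% in these data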;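 also: raw ratio to IFN-gamma control signal so 100% means no change and 0% no light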
# STAT3 activator – activators of IL-6 induced STAT3 signaling | U3A cells, IL-6 STAT3-luciferase reporter, luminescence; 100% = signal with IL-6 EC80 alone | activation (% of control), % at 5.6 µM | 0.91% of 190,000 active | AID 871;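 active = activation above the screen-wide mean of compound activation plus 3 SD, cut at about 130% in these data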;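 also: 0% = background luminescence of wells with medium and substrate only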
#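 Material: human STAT1-deficient U3A cells with stable STAT3-luciferase reporter / Probe or stimulus: IL-6 stimulus at 33 ng/mL final / Schedule: 1 h compound pre-exposure, 6 h IL-6 stimulation, 37 °C / Technique: luminescence / Read-out basis: percent of IL-6-only median luminescence / Control set: IL-6-only high control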
# APP 5'UTR act – APP 5'UTR luciferase reporter activation. SH-SY5Y APP 5'UTR luciferase reporter, luminescence; zero percent = DMSO vehicle wells. AID 1276. 1% of 190,000 active. activation, % at 2 µM;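 active = activation above a set limit, based on mean plus 3 SD of controls, cut at about 140% in these data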
# NF-kB neuron act – raises NF-kB expression in human neuronal cells. 1.6% of 190,000 active. fold change at 12.5 µM. NF-kB reporter expression; active compounds read high; in the data active = fold change above about 3.3
# STAT1 inh – inhibitors of IFN-gamma induced STAT1 signaling; AID 920; NIH 3T3 STAT1-luciferase reporter, luminescence; inhibition, % at 5.5 µM; 0.35% of 200,000 active;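 active = inhibition above a set limit, the mean inhibition across all tested compounds plus 3 SD, cut at about 34% in these data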;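 also: 0% = IFN-gamma with DMSO and 100% = IFN-gamma with 300 µM nifuroxazide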
# STAT1 act conf – STAT1 activation, confirmation assay; activation (% of control), % at 5.7 µM; 97% of 1,200 active; NIH 3T3 STAT1-luciferase reporter, IFN-gamma potentiation, luminescence; 100% = IFN-gamma EC80 alone, no compound; AID 1262; shares compounds with STAT1 act;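 active = activation above a set limit carried over from the earlier primary STAT1 screen, cut at about 140% in these data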;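 also: simple ratio to median IFN-gamma plus DMSO wells so 0% means no light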
# NFkB act – counter-screen for STAT1 activators: NF-kappaB activation. activation (% of control), % at 5.7 µM. 43% of 1,200 active. shares compounds with STAT1 act. HEK293T NF-kB luciferase reporter, TNF-alpha stimulated, luminescence; 100% = TNF-alpha with vehicle only. AID 1306;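 active = activation above the mean of solvent-only control wells plus 3 SD, set per campaign, cut at about 130% in these data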;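 also: TNF-alpha given at a submaximal dose yielding about 80% of full reporter signal; values are well signal over median control so 100% means no change and 0% no light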
# STAT3 act STAT1c – activates human STAT3, counter-screen to STAT1 activators. shares compounds with STAT1 act. U3A cells STAT3-luciferase reporter, IL-6, luminescence; cells lack STAT1; 100 = IL-6 alone, no compound effect. activation (% of control), % at 5.7 µM. 46% of 1,200 active. AID 1316;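 active = activation above the solvent-only control well mean plus 3 SD, set per plate batch, cut at about 110% in these data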;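 also: 0% = no luminescence and 100% = median IL-6 plus DMSO wells; higher means more STAT3 reporter activation so hits are non-selective activators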
# * marks the source's active call; other numbers are inactive results; / = no result given.
SMILES,STAT3 inh,STAT1 act,STAT3 activator,APP 5'UTR act,NF-kB neuron act,STAT1 inh,STAT1 act conf,NFkB act,STAT3 act STAT1c
Nc1nn(-c2ccccc2)c(N)c1N=Nc1ccc2c(c1)OCO2,2.9,178.4*,98.7,91.8,7.51*,-85.0,253.3*,135.2*,111.9*
COCC(C)n1c(C)cc(C(=O)CSc2nc3ccccc3c(=O)[nH]2)c1C (stereo not given),29.4,85.2,79.6,0.1,0.98,16.3,/,/,/
Cc1ccccc1OCC(=O)OCC(=O)c1ccc(-c2ccccc2)cc1,-0.3,100.8,100.5,/,1.18,-0.9,/,/,/
COc1ccccc1-c1nn2c(-c3ccco3)nnc2s1,13.0,172.1*,90.4,44.1,1.4,-78.7,192.3*,137.9*,107.7
Cc1ccc(Nc2n[nH]c(C)c2[N+](=O)[O-])cc1C,-12.0,191.0*,109.9,209.5*,7.72*,-100.2,239.3*,146.9*,117.4*
CCOC(=O)N1CCN(C(=O)CSc2ccc(-c3ccc(OC)cc3)nn2)CC1,6.0,101.1,104.2,2.0,0.99,-3.0,/,/,/
CCCCCNc1nc(-c2ccccc2)cs1,20.5,152.9*,83.0,2.4,6.4*,-50.6,177.3*,124.9,100.3
COC(=O)c1sccc1NC(=O)Cn1nnc(-c2ccccc2C)n1,10.5,102.3,94.2,7.8,0.94,-3.7,/,/,/
O=C(CCC1CCCCC1)NCCN1C2=NC[C@@H](Cc3ccccc3)N2C[C@H]1Cc1ccc(O)cc1,/,97.9,/,8.8,0.61,3.8,/,/,/
Cc1c(Nc2cc(Cl)c3nonc3c2[N+](=O)[O-])c(=O)n(-c2ccccc2)n1C,6.0,376.0*,96.9,-95.3,0.17,-301.9,159.3*,112.6,103.0
CCCCN(CCCC)CC(O)COc1ccccc1Br (stereo not given),3.7,95.3,99.1,-7.6,1.02,5.2,/,/,/
Clc1ccc2nc3c4ccccc4cnn3c2c1,-12.7,166.0*,120.1,217.1*,7.98*,-74.8,237.6*,132.6,162.1*
Cc1nnc(NC(=O)c2cccc(F)c2)s1,15.5,106.9,94.1,-3.4,1.45,-7.6,/,/,/
COc1ccc(Nc2nccc3c2nnn3C)cc1,25.4,153.8*,79.9,136.7*,2.58,-58.8,167.5*,124.3,97.4
Cc1cccc[n+]1CCCCCCCCCC[n+]1ccccc1C,2.6,98.6,102.8,1.0,1.02,1.4,/,/,/
COc1ccc(Cn2c(C3CC3)nc3ccc(NC(C)=O)cc3c2=O)cc1,-11.7,168.7*,118.1,142.3*,4.26*,-75.3,213.0*,143.3*,133.6*
Cc1c(C(=O)Nc2ccc(Cl)cc2)c2ccccn2c1CCc1ccncc1,-12.5,88.6,110.3,-1.4,1.21,12.5,/,/,/
O=C(Cc1nc2ccccc2[nH]c1=O)c1ccccc1,-24.8,175.4*,129.1,160.0*,0.97,-84.0,196.2*,122.5,154.8*
O=C(Nc1ccccc1Oc1ccccc1)c1cc([N+](=O)[O-])ccc1Cl,2.0,95.8,97.8,2.4,0.64,4.6,/,/,/
Cc1c(C(=O)Nc2ccc(Br)cc2)cnn1C,-13.8,151.7*,115.6,32.5,2.72,-58.5,159.4*,119.6,118.3*
Cc1cc2cc(CNC(=O)c3ccc4c(c3)OCO4)ccc2n1C,0.1,94.9,103.6,-4.6,0.98,6.8,/,/,/
CCOc1ccc2nc(NC(=O)Nc3ccccc3)sc2c1,15.6,154.9*,91.3,147.8*,2.46,-59.2,224.0*,138.6*,114.6*
Cc1ccccc1Nc1nnc(SCC(=O)Nc2ccccc2[N+](=O)[O-])s1,-26.5,107.0,126.3,13.1,0.81,-7.8,/,/,/
COC(=O)c1c(C)[nH]c(C(=O)OCc2ccc(F)cc2)c1C,12.7,152.3*,92.9,67.6,2.69,-57.5,163.3*,124.6,102.7
O=C(CCS(=O)(=O)c1ccccc1)Nc1nc2c(s1)COc1ccccc1-2,21.5,98.0,88.9,-13.9,1.21,2.2,/,/,/
SMILES,STAT3 inh,STAT1 act,STAT3 activator,APP 5'UTR act,NF-kB neuron act,STAT1 inh,STAT1 act conf,NFkB act,STAT3 act STAT1c
Clc1cnc(N/N=C/c2ccco2)c(Cl)c1,15.1,158.6*,86.0,154.9*,4.2*,-65.9,150.7*,111.0,92.1
O=c1c2ccccc2nnn1CSc1ncnc2ccccc12,-8.2,81.6,110.0,2.6,2.27,20.1,/,/,/
N/C(=N\OC(=O)COc1cc(Cl)c(Cl)cc1Cl)c1ccccn1,8.3,159.3*,98.8,161.2*,5.39*,-66.5,192.2*,142.6*,112.9*
Cc1noc(NS(=O)(=O)c2ccc(N/C=C/C(=O)c3cccnc3)cc2)c1C,13.7,102.8,93.7,-12.1,1.43,-1.7,/,/,/
Cc1nc(N)sc1N=Nc1ccc(Br)cc1,-16.7,158.0*,115.1,121.6,7.18*,-63.0,213.7*,161.9*,123.1*
O=C1C(c2cc(=O)c3ccccc3[nH]2)=C(O)c2ccccc21,8.4,190.7*,94.7,144.1*,7.02*,-101.7,193.5*,125.5,118.4*
O=C(CSc1nnc(-c2ccc(O)cc2)n1Cc1ccco1)c1cccs1,19.8,95.3,87.7,7.5,1,5.1,/,/,/
S=C(Nc1ccccc1)Nc1nc2ccccc2n1CCOc1ccc(Br)cc1,-1.0,92.6,100.4,10.5,1.05,8.1,/,/,/
CC1=NN(C(=O)c2ccc(C)o2)C(O)(c2ccccc2)C1 (stereo not given),-6.1,158.7*,107.5,48.7,1.03,-66.8,108.8,102.6,94.1
COc1ccc(/C=N/Nc2ncc(Br)cn2)c(OC)c1,20.0,165.2*,84.8,41.6,3.72*,-73.2,204.2*,133.6*,113.7*
Cc1cc(C(=O)CSc2nc3ccc(Cl)cc3[nH]2)c(C)n1C,26.7,90.4,83.4,11.3,0.73,10.5,/,/,/
CC1CCc2nc(/C(C#N)=C/c3cccnc3)sc2C1 (stereo not given),-1.9,219.5*,102.8,168.5*,2.1,-135.2,286.1*,146.0*,113.0*
COc1ccc(-n2c(O)c(C=Nc3ccccc3)c3ccccc3c2=O)cc1,25.4,111.4,81.6,8.4,1.1,-13.5,/,/,/
Cc1ccc(N2C(=O)c3cccc4c(C(=O)O)ccc(c34)C2=O)cc1,13.2,104.7,95.6,12.0,1.29,-4.8,/,/,/
Cc1cc(C(=O)NCCC2=CCCCC2)c(C)o1,12.5,155.1*,92.6,136.5*,2.28,-47.5,181.4*,119.8,110.1
CCc1ccc(CN(C)C(=O)CCc2nnc(CCc3ccccc3OC)o2)nc1,3.4,90.6,101.0,33.8,0.98,8.6,/,/,/
Cc1occc1C(=O)Nc1cccc2ccccc12,19.1,172.2*,86.3,135.2*,7.69*,-78.6,219.0*,136.9*,109.9
COc1ccc(N=Cc2sc(O)c3ccccc23)cc1,-1.0,172.8*,103.1,213.8*,13.1*,-81.8,331.3*,154.3*,103.8
